Screening data as filed in PubChem BioAssay.
bIAP inhibitor: intestinal alkaline phosphatase (bovine) inhibition; purified bovine IAP, CDP-star luminescence, 30 min; inhibition, % at 20 µM; 190,000 tested, under 10 active;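 active = over 50% inhibition of intestinal alkaline phosphatase at 20 µM in the single-dose screen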
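Assay system: bovine IAP enzyme; medium: DEA buffer 100 mM, pH 9.8, with MgCl2 1.0 mM, ZnCl2 0.02 mM; doses: 20 µM single dose; incubation: enzyme reaction for 30 min at room temperature; detection: CDP-star luminescence signal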
bIAP activator: intestinal alkaline phosphatase (bovine) activation | purified bovine IAP, CDP-star luminescence, 30 min; active compounds read high; fold of DMSO-control signal, blank-subtracted | activation factor at 20 µM | 0.17% of 200,000 active | AID 1016;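 active = activation factor of 2 or more at 20 µM, a signal rise over negative controls twice the positive control's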
mIAP inh: mouse IAP inhibition. purified mouse IAP, CDP-Star luminescence, 30 min. inhibition, % at 10 µM. 0.2% of 330,000 active. AID 2806;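 active = inhibition of at least 40% at 10 µM in the primary screen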;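 note: plate controls were DMSO with enzyme for no effect and no enzyme wells for full effect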
hIAP inh: blocks human intestinal alkaline phosphatase | purified IAP, CDP-Star luminescence, 30 min | AID 2544 | inhibition, % at 10 µM | 0.12% of 330,000 active | P09923;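 active = inhibition reaching a set limit with compound at 10 µM in the primary screen, cut at about 35% in these data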;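 note: plate controls were DMSO wells with enzyme for no effect and no-enzyme buffer wells for full effect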
Target sequence (P09923 whole entry, looked up): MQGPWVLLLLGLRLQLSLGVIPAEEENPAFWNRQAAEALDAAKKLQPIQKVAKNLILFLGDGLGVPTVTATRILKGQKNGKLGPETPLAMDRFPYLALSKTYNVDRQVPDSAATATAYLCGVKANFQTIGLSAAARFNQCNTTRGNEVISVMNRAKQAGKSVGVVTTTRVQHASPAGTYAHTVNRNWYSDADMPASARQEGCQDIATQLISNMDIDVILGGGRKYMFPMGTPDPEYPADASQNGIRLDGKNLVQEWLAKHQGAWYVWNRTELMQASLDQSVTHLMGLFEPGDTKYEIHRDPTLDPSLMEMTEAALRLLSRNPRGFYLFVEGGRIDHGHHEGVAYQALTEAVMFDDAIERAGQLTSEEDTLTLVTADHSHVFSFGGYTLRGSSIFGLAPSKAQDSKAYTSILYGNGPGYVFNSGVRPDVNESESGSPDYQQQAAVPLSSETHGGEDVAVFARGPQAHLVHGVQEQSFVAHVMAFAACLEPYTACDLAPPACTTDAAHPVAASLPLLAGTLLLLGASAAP
hIAP activ: increases human intestinal alkaline phosphatase activity; 0.16% of 330,000 active; AID 2524; activation factor at 10 µM; P09923; purified human IAP, CDP-Star luminescence, 30 min; active compounds read high; 1 = vehicle-only enzyme, 0 = enzyme-free background;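 active = activation factor of the enzyme at least 2-fold when tested at 20 µM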
mIAP act: mouse IAP activation; 0.24% of 330,000 active; muIAP, CDP-Star luminescence, 30 min; active compounds read high; 1 = vehicle-only enzyme signal, 0 = enzyme-free wells; activation factor at 10 µM;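 active = activation factor of at least 2 at 20 µM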
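Assay system: mouse IAP enzyme; reagent: chemiluminescent substrate CDP-Star; dosing: test compounds delivered from DMSO solution; schedule: 30 min at room temperature; measured by: luminescence from enzymatic CDP-Star hydrolysis; controls: DMSO-only wells and no-enzyme negative control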
hIAP act confirm: human IAP activation confirmation; AID 434926; activation (%Activity, negative = activation), % at 8.3 µM; purified IAP, CDP-Star luminescence, 30 min; active compounds read low; shares compounds with hIAP activ; 10% of 880 active;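 active = at least twofold enzyme activation in any of six single-dose repeats, which the averaged readout prints as negative percent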
Starred values were filed as active, the others as inactive; . = not tested or not shown. In the library only some 0.79% were active in any assay of this set; here they are far more common.

SMILES	bIAP inhibitor	bIAP activator	mIAP inh	hIAP inh	hIAP activ	mIAP act	hIAP act confirm
CCOC(=O)c1ccc(NC(=O)c2nc[nH]c2C(=O)NCCCCNC(=O)c2[nH]cnc2C(=O)Nc2ccc(C(=O)OCC)cc2)cc1	.	.	-10	-67	1.7	1.1	.
CCOc1cc(/C=C2/C(=O)ON=C2C)cc(Br)c1O	.	.	5	38*	0.61	0.95	9
CCOC(=O)c1cnc(-n2nc(C)cc2C)nc1NNc1nc(-c2ccccc2)cc(-c2ccccc2)n1	12	0.9	11	6	0.94	0.89	.
CC(C)CCNC(=O)C1CCN(C(=O)N(C)C)CC1	11	0.9	-5	47*	0.53	1	88
O=C1C2CC=CCC2C(=O)N1c1n[nH]c(-c2ccccc2)n1 (stereo unspecified)	.	0.1	2	92*	0.08	0.97	-46
N#C/C(=C\c1ccc(O)c(O)c1)C(=O)Nc1ccccc1	.	.	25	52*	0.48	0.75	3
C[C@@H](NC(=O)/C(C#N)=C/c1ccc(O)c(O)c1)c1ccccc1	.	.	24	32	0.68	0.76	.
CC(CN1CCC(n2nccc2NC(=O)CCCc2ccccc2)CC1)c1ccccc1 (stereo unspecified)	.	.	-79	-104	2*	1.8	-91
O=c1[nH]ncc(N/N=C\c2cccs2)c1Cl	-2	1	-3	2	0.98	1	.
O=C1CC(c2ccccc2)n2nc(NC(=O)c3ccccn3)nc2N1 (stereo unspecified)	-68	1.7	-5	-137	2.4*	1	9
CN(CC(=O)Nc1ccccc1F)CC(=O)Nc1ccc(F)c(F)c1F	-45	1.5	-3	-111	2.1*	1	52
O=C(c1cccc(S(=O)(=O)N2CCCC2)c1)N1CCN(Cc2ccccc2)CC1	.	.	-9	-2	1	1.1	.
COC(CNC(=O)CNC(=S)N(CCCN1CCOCC1)Cc1cccs1)OC	8	0.9	-18	-28	1.3	1.2	.
CCN(Cc1nc2ccccc2c(=O)[nH]1)C(=O)COc1ccccc1Cc1ccccc1	.	.	7	-1	1	0.93	.
CN(C)c1ccc(/C=C2\C(=N)N3N=C(CC(=O)N4CCCCC4)SC3=NC2=O)cc1	.	.	28	37*	0.63	0.72	7
CCOc1ccc(NS(=O)(=O)c2ccc(NS(=O)(=O)c3ccc(SC)cc3)cc2)cc1	14	0.9	11	0	0.99	0.89	.
Cc1ccc(NC(=O)NCCCCc2ccccc2)cc1	.	.	-62	-8	1.1	1.6	.
O=C(c1cccs1)N1CCc2ccccc21	7	0.9	-6	-119	2.2*	1.1	4
Cc1cccc(C(=O)NNC(=O)CCCCC(=O)NNC(=O)c2cccc(C)c2)c1	.	.	-7	-144	2.4*	1.1	-4
CCCOC(=O)Nc1sc2c(c1C(N)=O)CCCC2	4	1	-5	5	0.95	1	.
CCCC(C)NC(=O)C1c2ccccc2Oc2ccccc21 (stereo unspecified)	.	.	-5	-16	1.2	1.1	.
COc1ccccc1OC(=O)c1cc2ccccc2oc1=O	.	.	9	6	0.94	0.91	.
O=C(CCN1C(=O)/C(=C/c2ccccc2Cl)SC1=S)NNC(=O)c1ccccc1O	.	.	27	-108	2.1*	0.73	62
Cc1ccc(C)c(NCC(=O)NNC(=S)Nc2ccccc2)c1	-16	1.2	16	-103	2*	0.84	-39
CC(C)(C)c1ccc(OC(=O)c2cccnc2)cc1	6	0.9	-4	-5	1	1	.
SMILES	bIAP inhibitor	bIAP activator	mIAP inh	hIAP inh	hIAP activ	mIAP act	hIAP act confirm
Cc1cc(NC(=O)c2ccc(N3C(=O)C4C5C=CC(C5)C4C3=O)cc2)no1 (stereo unspecified)	6	0.9	8	-201	3*	0.92	-161*
CCNS(=O)(=O)c1ccc(CCC(=O)N2CCCC2)cc1	.	.	-3	42*	0.58	1	4
Cc1ccccc1C(C)NS(=O)(=O)c1ccc2c(c1)OCCO2 (stereo unspecified)	.	.	5	3	0.97	0.95	.
c1ccc(Nc2ccnc(Nc3ccccc3)n2)cc1	.	.	-11	-177	2.8*	1.1	-44*
COc1ccccc1CNC(=O)Cn1nc(C)c([N+](=O)[O-])c1C	.	.	4	37*	0.63	0.96	-59
COC(=O)c1ccc(OC)c(CN2CCCN(Cc3cc(C)ccc3C)S2(=O)=O)c1	.	.	8	15	0.85	0.92	.
Oc1cccc(/C=N/N=C/c2cccc(O)c2O)c1O	.	.	36	-101	2*	0.64	-57
CSCCC(NC(=O)c1ccccc1Br)C(=O)NNC(=O)c1csc(N2CCOCC2)n1 (stereo unspecified)	.	.	6	-110	2.1*	0.94	-6
Cc1cccc(-c2nc(NCCCN3CCOCC3)c3ccccc3n2)c1	3	1	5	-11	1.1	0.95	.
CCn1cc(C(=O)N(C)CC(OC)OC)c(=O)c2cc(S(=O)(=O)N3CCOCC3)ccc21	.	.	2	23	0.77	0.98	.
CCCCC#Cc1cncc(C(=O)N/N=C/c2cccc(OC)c2)c1	.	.	4	40*	0.6	0.96	-37
CCn1cnc2sc(C(=O)O)c(C)c2c1=O	12	0.9	-14	-290	3.9*	1.1	64
CCCCOc1ccc(C(=O)NNC(=S)NC(=O)CC)cc1	6	0.9	.	.	.	.	.
O=S(=O)(NCCc1ccc(F)cc1)c1ccc(F)cc1Br	.	.	4	.	.	0.96	.
O=C(CC1CCCCC1)Nc1ncn[nH]1	-183	2.8*	-10	-102	2*	1.1	-53
CC(=O)c1cc(C(=O)N2CCCC(CCC(=O)N(C)CCc3ccccn3)C2)cs1 (stereo unspecified)	16	0.8	10	-5	1.1	0.9	.
CNC(=O)CSc1nc2nn(-c3ccccc3)c(=O)c-2c2n1CCCCC2	5	1	-5	-1	1	1	.
O=C(NN1C(=O)/C(=C/c2ccc(O)c([N+](=O)[O-])c2)SC1=S)c1ccccc1Cl	16	0.8	25	35*	0.65	0.75	39
N#C/C(=C/c1ccc(O)c(O)c1)c1nc2ccccc2[nH]1	.	.	36	58*	0.42	0.64	4
COc1ccc(OC(=O)c2cccnc2)cc1	6	0.9	8	41*	0.59	0.92	7
O=C(COc1ccc2c3c(c(=O)oc2c1)CCCC3)N1CCN(c2ccccc2)CC1	.	.	4	37*	0.63	0.96	-27
O=C(N/N=C/c1ccc(O)cc1)c1cccc(N/N=C/c2ccc(O)cc2)c1	.	.	12	4	0.96	0.88	.
